The values below come from publication PMC9728588 (Chemical Science, 2022).

For data set [1], the target named is CD47 (Homo sapiens, UniProt Q08722). The data set is described as follows: SPRi analysis of the binding between RT and CD47.
Data set [2] relates to red blood cells. The data set can be described thus: Hemolysis assay. The class given is cell-based, mouse. The following applies: 2% (v/v) RBC in PBS, 37 °C, 1 h; absorbance 540 nm; water / PBS controls. The method in brief: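 Red cells were exposed to the test peptide across a concentration range, and separately to peptide–quantum dot co-assemblies (peptide fixed at 1 mg mL−1, QD level varied). Supernatants were scanned by UV-vis spectroscopy to derive hemolysis rates. Means ± s.d., n = 3; one-way ANOVA with Tukey post hoc test.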

Ends that are not written are not given here.

Chain of CD47 (Q08722 19-323, species assumed): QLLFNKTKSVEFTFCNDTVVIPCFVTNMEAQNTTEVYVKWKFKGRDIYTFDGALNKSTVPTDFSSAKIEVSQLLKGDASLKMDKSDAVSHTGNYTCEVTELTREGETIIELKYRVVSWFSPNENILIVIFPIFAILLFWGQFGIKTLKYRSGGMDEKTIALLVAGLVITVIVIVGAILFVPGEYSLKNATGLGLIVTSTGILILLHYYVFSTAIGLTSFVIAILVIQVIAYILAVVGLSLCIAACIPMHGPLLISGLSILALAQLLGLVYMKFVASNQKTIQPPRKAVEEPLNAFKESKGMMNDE

In data set [1], HFEYWEERHKKLVFF [RT] yielded a Kd of 318 nM. Moreover, in data set [2], the hemolytic effect entry was “almost no hemolytic effect”.
